# In ChEMBL document CHEMBL2029200, “Discovery of a novel melanin concentrating hormone receptor 1 (MCHR1) antagonist with reduced hERG inhibition” (Bioorg Med Chem Lett, 2012):
# Legend:
# [1] = biological target: D(2) dopamine receptor (Homo sapiens, UniProt P14416); experiment: Binding affinity to dopamine D2 receptor
# [2] = biological target: Sodium-dependent serotonin transporter (Homo sapiens, UniProt P31645); experiment: Binding affinity to serotonin transporter
# [3] = Mean residence time in rat at 3 mg/kg, po; format: ADME, organism-based; parameters: dose 3 mg/kg, route oral; details: in vivo
# How it was run: (§1)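 Pharmacokinetics determined after IV dosing at 0.5 mg/kg and oral dosing at 3 mg/kg.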
# [4] = biological target: Melanin-concentrating hormone receptor 1 (Rattus norvegicus, UniProt P97639); experiment: Antagonist activity at rat MCHR1 assessed inhibition of MCH-mediated intracellular Ca2+ calcium mobilization; format: functional, cell-based
# How it was run: (§2)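 MCH-evoked intracellular Ca2+ mobilization read by aequorin luminescence in cells. Antagonism measured as blockade of the MCH response.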
# [5] = biological target: Melanin-concentrating hormone receptor 1 (Macaca mulatta, UniProt Q8MJ89); experiment: Antagonist activity at rhesus monkey MCHR1 assessed inhibition of MCH-mediated intracellular Ca2+ calcium mobilization; format: functional, cell-based; how it was run: as §2
# [6] = Oral bioavailability in cynomolgus monkey at 3 mg/kg; format: ADME, organism-based, Macaca fascicularis; details: in vivo; how it was run: as §1
# [7] = biological target: Alpha-2A adrenergic receptor (Homo sapiens, UniProt P08913); experiment: Binding affinity to adrenergic alpha2A receptor
# [8] = biological target: 5-hydroxytryptamine receptor 2A (Homo sapiens, UniProt P28223); experiment: Binding affinity to serotonin 5HT2A receptor
# [9] = biological target: T1, 5-hydroxytryptamine receptor 2C (Homo sapiens, UniProt P28335); experiment: Antagonist activity at serotonin 5HT2C receptor assessed as blockage of intracellular calcium mobilization; format: functional, cell-based
# [10] = Oral bioavailability in mouse at 3 mg/kg; format: ADME, organism-based; details: in vivo; how it was run: as §1
# [11] = Cmax in dog at 300 mg/kg, po; format: ADME, organism-based, Canis lupus familiaris; parameters: dose 300 mg/kg, route oral; details: in vivo
# How it was run: (§3)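 Dogs dosed orally at 300 mg/kg in a 4 h study. QTc monitored throughout; plasma Cmax determined.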
# [12] = Volume of distribution at steady state in rat at 0.5 mg/kg, iv; format: ADME, organism-based; parameters: dose 0.5 mg/kg, route intravenous; details: in vivo, read-out: Vdss; how it was run: as §1
# [13] = biological target: Mu-type opioid receptor (Homo sapiens, UniProt P35372); experiment: Binding affinity to opioid mu receptor
# [14] = biological target: 5-hydroxytryptamine receptor 1A (Homo sapiens, UniProt P08908); experiment: Binding affinity to serotonin 5HT1A receptor
# [15] = Plasma concentration in iv dosed rhesus monkey after 45 mins; format: ADME, organism-based, Macaca mulatta
# How it was run: (§4)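 Anesthetized rhesus monkeys received an IV bolus followed by a 45 min IV infusion. QTc recorded throughout.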
# [16] = Mean residence time in mouse at 3 mg/kg, po; format: ADME, organism-based; parameters: dose 3 mg/kg, route oral; details: in vivo; how it was run: as §1
# [17] = Volume of distribution at steady state in beagle dog at 0.5 mg/kg, iv; format: ADME, organism-based, Canis lupus familiaris; parameters: dose 0.5 mg/kg, route intravenous; details: in vivo, read-out: Vdss; how it was run: as §1
# [18] = test system: Canis familiaris; experiment: Cardiotoxicity in dog assessed as QT prolongation at 300 mg/kg, po; format: toxicity, organism-based, Canis lupus familiaris; parameters: dose 300 mg/kg, route oral; details: in vivo; how it was run: as §3
# [19] = Clearance in mouse at 0.5 mg/kg, iv; format: ADME, organism-based; parameters: dose 0.5 mg/kg, route intravenous; details: in vivo; how it was run: as §1
# [20] = test system: Rhesus monkey; experiment: Cardiotoxicity in rhesus monkey assessed as QT prolongation administered as bolus dose; format: toxicity, organism-based, Macaca mulatta; details: in vivo; how it was run: as §4
# [21] = Mean residence time in beagle dog at 3 mg/kg, po; format: ADME, organism-based, Canis lupus familiaris; parameters: dose 3 mg/kg, route oral; details: in vivo; how it was run: as §1
# [22] = Ratio of drug uptake in CSF to plasma of rat at 10 mg/kg, po; format: ADME, organism-based; parameters: dose 10 mg/kg, route oral; details: CSF and plasma
# [23] = Oral bioavailability in beagle dog at 3 mg/kg; format: ADME, organism-based, Canis lupus familiaris; details: in vivo; how it was run: as §1
# [24] = Volume of distribution at steady state in cynomolgus monkey at 0.5 mg/kg, iv; format: ADME, organism-based, Macaca fascicularis; parameters: dose 0.5 mg/kg, route intravenous; details: in vivo, read-out: Vdss; how it was run: as §1
# [25] = biological target: Alpha-2C adrenergic receptor (Homo sapiens, UniProt P18825); experiment: Binding affinity to adrenergic alpha2C receptor
# [26] = test system: Cynomolgus monkey; experiment: Cardiotoxicity in cynomolgus monkey assessed as QT prolongation at 30 mg/kg, po; format: toxicity, organism-based, Macaca fascicularis; parameters: dose 30 mg/kg, route oral; details: in vivo
# How it was run: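 Cynomolgus monkeys (n = 3) given a single 30 mg/kg oral dose; QTc monitored.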
# [27] = Clearance in beagle dog at 0.5 mg/kg, iv; format: ADME, organism-based, Canis lupus familiaris; parameters: dose 0.5 mg/kg, route intravenous; details: in vivo; how it was run: as §1
# [28] = test system: Canis familiaris; experiment: Cardiotoxicity in dog assessed as QT prolongation at 100 mg/kg, po BID for 28 days; format: toxicity, organism-based, Canis lupus familiaris; parameters: dose 100 mg/kg, route oral; details: in vivo, 672 h
# [29] = biological target: Sodium-dependent noradrenaline transporter (Homo sapiens, UniProt P23975); experiment: Binding affinity to norepinephrine transporter
# [30] = Ratio of drug uptake in blood to plasma of rat at 10 mg/kg, po; format: ADME, organism-based; parameters: dose 10 mg/kg, route oral; details: blood and plasma
# How it was run: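 Single 10 mg/kg oral dose. Drug concentration in whole blood was divided by the plasma concentration to give the [blood]/[plasma] ratio. Brain/plasma and CSF/plasma ratios were obtained after the same dose.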
# [31] = Clearance in cynomolgus monkey at 0.5 mg/kg, iv; format: ADME, organism-based, Macaca fascicularis; parameters: dose 0.5 mg/kg, route intravenous; details: in vivo; how it was run: as §1
# [32] = biological target: Muscarinic acetylcholine receptor M3 (Homo sapiens, UniProt P20309); experiment: Binding affinity to muscarinic M3 receptor
# [33] = biological target: T2, Melanin-concentrating hormone receptor 1 (Homo sapiens, UniProt Q99705); experiment: Antagonist activity at human MCHR1 assessed inhibition of MCH-mediated intracellular Ca2+ calcium mobilization by aequorin assay; format: functional, cell-based; how it was run: as §2
# [34] = Clearance in rat at 0.5 mg/kg, iv; format: ADME, organism-based; parameters: dose 0.5 mg/kg, route intravenous; details: in vivo; how it was run: as §1
# [35] = biological target: T2, Melanin-concentrating hormone receptor 1; experiment: Binding affinity to human MCHR1
# How it was run: (§5)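 Competition binding on MCHR1 membrane preparation with 125I-MCH tracer. Compound diluted in 50 mM Tris pH 7.4, 10 mM MgCl2, 2.5 mM EDTA, 0.2% BSA. Incubation 2 h at 37 °C with shaking. Bound and free ligand separated by vacuum filtration through BSA-pretreated filter plates. Filters washed 4 times in Hepes/NaCl/BSA buffer, then counted by scintillation.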
# [36] = biological target: Melanin-concentrating hormone receptor 2 (Homo sapiens, UniProt Q969V1); experiment: Antagonist activity at human MCHR2 assessed inhibition of MCH-mediated intracellular Ca2+ calcium mobilization; format: functional, cell-based; how it was run: as §2
# [37] = Ratio of drug uptake in brain to plasma of rat at 10 mg/kg, po; format: ADME, organism-based; parameters: dose 10 mg/kg, route oral; details: brain and plasma, read-out: BPR
# [38] = Oral bioavailability in rat at 3 mg/kg; format: ADME, organism-based; details: in vivo; how it was run: as §1
# [39] = biological target: Muscarinic acetylcholine receptor M2 (Homo sapiens, UniProt P08172); experiment: Binding affinity to muscarinic M2 receptor
# [40] = Mean residence time in cynomolgus monkey at 3 mg/kg, po; format: ADME, organism-based, Macaca fascicularis; parameters: dose 3 mg/kg, route oral; details: in vivo; how it was run: as §1
# [41] = biological target: T2, Melanin-concentrating hormone receptor 1; experiment: Displacement of [125I]-MCH from MCHR1 after 2 hrs by scintillation counting; how it was run: as §5
# [42] = biological target: T1, 5-hydroxytryptamine receptor 2C; experiment: Binding affinity to serotonin 5HT2C receptor
# [43] = biological target: Melanin-concentrating hormone receptor 1 (Mus musculus, UniProt Q8JZL2); experiment: Antagonist activity at mouse MCHR1 assessed inhibition of MCH-mediated intracellular Ca2+ calcium mobilization; format: functional, cell-based; how it was run: as §2
# [44] = biological target: Voltage-gated inwardly rectifying potassium channel KCNH2 (Homo sapiens, UniProt Q12809); experiment: Inhibition of human Erg expressed in HEK293 cells assessed as rubidium efflux after 4 hrs by atomic absorbance spectrometric analysis
# [45] = biological target: D(1A) dopamine receptor (Homo sapiens, UniProt P21728); experiment: Binding affinity to dopamine D1 receptor
# [46] = Volume of distribution at steady state in mouse at 0.5 mg/kg, iv; format: ADME, organism-based; parameters: dose 0.5 mg/kg, route intravenous; details: in vivo, read-out: Vdss; how it was run: as §1
# [47] = test system: Mus musculus; experiment: Antiobesity activity in high fat diet-fed C57BL/6 mouse expressing wild type MCHR1 gene assessed as reduction in body weight at 100 mg/kg, po daily measured for 34 weeks relative to control; format: functional; parameters: scale not given: the % may be the effect or the level left
# How it was run: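 Wild-type and MCHR1-knockout female C57BL/6 mice given compound mixed into a 60% kCal fat high-fat diet. Body weight gain at study end compared with vehicle.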
# Voltage-gated inwardly rectifying potassium channel KCNH2, sequence (Q12809 whole entry): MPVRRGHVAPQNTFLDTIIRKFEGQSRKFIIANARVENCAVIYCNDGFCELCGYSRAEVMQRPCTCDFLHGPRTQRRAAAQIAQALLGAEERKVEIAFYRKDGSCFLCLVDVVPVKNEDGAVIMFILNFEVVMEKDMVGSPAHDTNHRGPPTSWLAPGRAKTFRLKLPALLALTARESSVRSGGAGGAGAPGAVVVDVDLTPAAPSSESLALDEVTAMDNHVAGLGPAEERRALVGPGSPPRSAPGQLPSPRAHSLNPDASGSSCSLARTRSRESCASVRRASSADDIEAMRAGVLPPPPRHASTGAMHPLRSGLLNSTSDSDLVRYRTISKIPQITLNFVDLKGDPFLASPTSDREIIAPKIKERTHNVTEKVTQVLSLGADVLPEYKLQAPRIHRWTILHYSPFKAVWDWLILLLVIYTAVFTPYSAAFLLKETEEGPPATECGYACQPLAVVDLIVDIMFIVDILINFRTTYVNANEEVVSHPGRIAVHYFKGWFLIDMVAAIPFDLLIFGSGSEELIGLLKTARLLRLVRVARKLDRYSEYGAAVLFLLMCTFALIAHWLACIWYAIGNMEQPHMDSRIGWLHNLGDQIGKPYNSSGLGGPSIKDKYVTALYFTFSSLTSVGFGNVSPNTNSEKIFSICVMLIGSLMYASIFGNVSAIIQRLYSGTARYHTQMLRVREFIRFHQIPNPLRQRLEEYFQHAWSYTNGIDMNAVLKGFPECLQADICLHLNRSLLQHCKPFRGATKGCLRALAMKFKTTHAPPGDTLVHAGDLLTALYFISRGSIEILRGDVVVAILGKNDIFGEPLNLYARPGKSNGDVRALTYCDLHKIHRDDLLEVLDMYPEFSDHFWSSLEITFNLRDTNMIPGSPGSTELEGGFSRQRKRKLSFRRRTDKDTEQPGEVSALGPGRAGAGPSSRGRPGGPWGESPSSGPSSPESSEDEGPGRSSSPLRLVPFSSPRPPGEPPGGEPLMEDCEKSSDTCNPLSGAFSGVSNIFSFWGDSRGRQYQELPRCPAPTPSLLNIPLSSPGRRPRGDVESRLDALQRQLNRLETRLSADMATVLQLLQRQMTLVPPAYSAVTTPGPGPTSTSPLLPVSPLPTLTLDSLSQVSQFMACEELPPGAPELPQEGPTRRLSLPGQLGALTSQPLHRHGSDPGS
# T2 sequence (Q99705 whole entry): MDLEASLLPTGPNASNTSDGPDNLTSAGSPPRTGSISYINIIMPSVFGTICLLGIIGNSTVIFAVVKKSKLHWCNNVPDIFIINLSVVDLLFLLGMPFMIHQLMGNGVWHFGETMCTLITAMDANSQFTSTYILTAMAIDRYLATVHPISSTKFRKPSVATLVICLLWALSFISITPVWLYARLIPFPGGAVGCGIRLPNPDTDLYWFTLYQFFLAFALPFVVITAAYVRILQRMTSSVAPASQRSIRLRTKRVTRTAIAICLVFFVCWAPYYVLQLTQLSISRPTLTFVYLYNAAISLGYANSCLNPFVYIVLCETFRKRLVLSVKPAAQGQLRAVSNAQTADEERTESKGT
# T1 sequence (P28335 whole entry): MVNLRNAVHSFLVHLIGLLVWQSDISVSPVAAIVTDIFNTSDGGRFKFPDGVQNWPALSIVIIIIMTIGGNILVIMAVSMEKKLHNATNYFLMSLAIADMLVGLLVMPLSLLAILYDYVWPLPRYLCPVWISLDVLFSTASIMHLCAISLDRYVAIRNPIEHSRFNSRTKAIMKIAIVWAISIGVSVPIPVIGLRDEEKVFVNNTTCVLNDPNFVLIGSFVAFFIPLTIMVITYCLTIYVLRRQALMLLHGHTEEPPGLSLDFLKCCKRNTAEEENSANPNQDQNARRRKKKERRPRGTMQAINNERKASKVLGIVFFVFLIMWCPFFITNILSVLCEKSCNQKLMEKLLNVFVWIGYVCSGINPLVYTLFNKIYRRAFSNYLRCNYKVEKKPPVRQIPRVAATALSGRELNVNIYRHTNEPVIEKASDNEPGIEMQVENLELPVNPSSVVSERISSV
# Melanin-concentrating hormone receptor 2, sequence (Q969V1 whole entry): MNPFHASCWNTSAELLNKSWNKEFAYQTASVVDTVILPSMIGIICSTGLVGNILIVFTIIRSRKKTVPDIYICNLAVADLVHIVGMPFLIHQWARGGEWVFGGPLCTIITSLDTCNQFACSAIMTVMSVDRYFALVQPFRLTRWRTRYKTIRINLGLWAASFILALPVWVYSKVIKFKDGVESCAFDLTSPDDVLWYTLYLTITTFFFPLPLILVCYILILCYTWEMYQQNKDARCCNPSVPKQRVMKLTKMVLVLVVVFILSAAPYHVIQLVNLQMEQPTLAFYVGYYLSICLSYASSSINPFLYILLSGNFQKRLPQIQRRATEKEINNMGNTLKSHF
# Sodium-dependent serotonin transporter, sequence (P31645 whole entry): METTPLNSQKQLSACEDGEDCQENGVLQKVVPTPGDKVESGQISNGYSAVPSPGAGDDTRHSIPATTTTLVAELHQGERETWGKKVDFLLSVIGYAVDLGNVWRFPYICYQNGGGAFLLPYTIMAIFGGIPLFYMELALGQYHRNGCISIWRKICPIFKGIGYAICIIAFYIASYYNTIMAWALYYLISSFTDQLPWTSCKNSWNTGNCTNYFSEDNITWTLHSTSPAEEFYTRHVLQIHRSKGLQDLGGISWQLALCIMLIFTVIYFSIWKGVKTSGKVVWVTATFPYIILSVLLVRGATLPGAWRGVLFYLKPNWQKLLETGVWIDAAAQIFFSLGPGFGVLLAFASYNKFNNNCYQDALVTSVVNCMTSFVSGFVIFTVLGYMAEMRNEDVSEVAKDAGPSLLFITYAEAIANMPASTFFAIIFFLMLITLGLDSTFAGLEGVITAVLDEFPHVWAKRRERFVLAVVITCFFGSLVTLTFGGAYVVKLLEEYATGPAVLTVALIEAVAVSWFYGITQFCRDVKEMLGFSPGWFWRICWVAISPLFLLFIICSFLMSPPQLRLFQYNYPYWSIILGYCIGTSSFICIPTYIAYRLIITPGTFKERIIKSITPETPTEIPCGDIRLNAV
# Muscarinic acetylcholine receptor M3, sequence (P20309 whole entry): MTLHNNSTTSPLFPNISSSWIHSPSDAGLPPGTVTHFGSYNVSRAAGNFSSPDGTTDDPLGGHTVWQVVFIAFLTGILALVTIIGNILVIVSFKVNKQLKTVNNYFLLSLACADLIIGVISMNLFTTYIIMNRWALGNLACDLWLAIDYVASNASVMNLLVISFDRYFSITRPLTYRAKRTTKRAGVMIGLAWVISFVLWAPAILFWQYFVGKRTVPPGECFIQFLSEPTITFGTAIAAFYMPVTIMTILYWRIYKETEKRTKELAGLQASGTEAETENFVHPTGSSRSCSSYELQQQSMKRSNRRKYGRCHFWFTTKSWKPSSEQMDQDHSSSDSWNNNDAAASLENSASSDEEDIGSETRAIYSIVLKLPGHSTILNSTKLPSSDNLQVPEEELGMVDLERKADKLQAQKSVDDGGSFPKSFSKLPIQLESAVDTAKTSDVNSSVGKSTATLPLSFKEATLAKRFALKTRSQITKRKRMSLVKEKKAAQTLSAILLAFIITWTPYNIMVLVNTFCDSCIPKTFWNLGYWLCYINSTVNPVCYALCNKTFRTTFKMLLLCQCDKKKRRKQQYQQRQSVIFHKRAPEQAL
# 5-hydroxytryptamine receptor 1A, sequence (P08908 whole entry): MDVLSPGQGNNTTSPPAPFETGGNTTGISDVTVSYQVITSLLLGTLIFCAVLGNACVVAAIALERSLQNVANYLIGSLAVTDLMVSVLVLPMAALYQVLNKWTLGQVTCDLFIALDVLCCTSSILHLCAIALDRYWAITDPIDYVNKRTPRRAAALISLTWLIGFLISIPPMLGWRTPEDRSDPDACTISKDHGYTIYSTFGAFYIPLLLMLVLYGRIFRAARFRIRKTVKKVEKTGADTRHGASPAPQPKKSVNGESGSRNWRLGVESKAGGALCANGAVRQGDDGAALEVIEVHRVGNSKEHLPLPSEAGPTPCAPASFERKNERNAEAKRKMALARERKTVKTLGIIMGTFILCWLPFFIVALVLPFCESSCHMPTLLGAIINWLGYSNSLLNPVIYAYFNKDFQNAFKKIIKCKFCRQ
# D(1A) dopamine receptor, sequence (P21728 whole entry): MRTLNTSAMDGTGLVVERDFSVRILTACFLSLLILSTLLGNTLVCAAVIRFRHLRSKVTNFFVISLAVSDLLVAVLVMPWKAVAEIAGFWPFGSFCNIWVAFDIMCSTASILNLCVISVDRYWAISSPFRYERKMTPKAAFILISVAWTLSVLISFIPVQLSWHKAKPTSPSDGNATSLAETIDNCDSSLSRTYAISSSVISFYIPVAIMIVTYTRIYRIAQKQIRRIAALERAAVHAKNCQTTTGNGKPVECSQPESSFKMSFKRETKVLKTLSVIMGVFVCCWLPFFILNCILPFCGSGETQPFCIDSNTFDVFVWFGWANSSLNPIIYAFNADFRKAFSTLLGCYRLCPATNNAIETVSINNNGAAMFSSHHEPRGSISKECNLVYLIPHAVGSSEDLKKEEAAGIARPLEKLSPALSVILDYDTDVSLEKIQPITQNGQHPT
# Alpha-2C adrenergic receptor, sequence (P18825 whole entry): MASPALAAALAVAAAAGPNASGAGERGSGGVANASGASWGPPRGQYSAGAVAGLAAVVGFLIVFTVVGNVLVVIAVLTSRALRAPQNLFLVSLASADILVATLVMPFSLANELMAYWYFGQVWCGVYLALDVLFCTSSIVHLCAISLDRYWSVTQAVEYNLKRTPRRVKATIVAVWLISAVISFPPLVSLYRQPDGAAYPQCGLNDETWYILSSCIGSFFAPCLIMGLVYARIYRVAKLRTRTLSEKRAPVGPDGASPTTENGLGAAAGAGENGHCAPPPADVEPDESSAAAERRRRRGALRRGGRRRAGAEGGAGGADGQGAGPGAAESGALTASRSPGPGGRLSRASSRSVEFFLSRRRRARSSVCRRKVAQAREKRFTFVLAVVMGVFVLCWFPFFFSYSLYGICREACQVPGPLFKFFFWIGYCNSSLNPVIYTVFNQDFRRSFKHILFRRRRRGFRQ
# Melanin-concentrating hormone receptor 1 (Macaca mulatta, UniProt Q8MJ89), sequence (Q8MJ89 whole entry): as the sequence (Q99705 whole entry) above, with A14T, T33S, I36V, T60M counted along it
compound,measurement,setting,value
C[C@H]1c2c([nH]c3ccc(C(F)(F)F)cc23)C[C@H]2CCN(CCC3(C(=O)O)CCCCC3)C[C@@H]21,Ki,[1],3160 nM
same,Ki,[2],> 2000 nM
same,MRT,[3],7.9 h
same,IC50,[4],0.8 nM
same,IC50,[5],0.8 nM
same,bioavailability,[6],29%
same,Ki,[7],> 2000 nM
same,Ki,[8],> 2000 nM
same,IC50,[9],1140 nM
same,bioavailability,[10],79%
same,Cmax,[11],33 µM
same,Vd,[12],3.8 L/kg
same,Ki,[13],> 2000 nM
same,Ki,[14],> 2000 nM
same,concentration at 0.75 h,[15],6.5 µM
same,MRT,[16],5.8 h
same,Vd,[17],2.2 L/kg
same,Activity,[18],Non-toxic
same,clearance,[19],10.7 mL/min/kg
same,Activity,[20],Non-toxic
same,MRT,[21],4.2 h
same,Kp,[22],0.21
same,bioavailability,[23],40%
same,Vd,[24],2.3 L/kg
same,Ki,[25],> 2000 nM
same,Activity,[26],Non-toxic
same,clearance,[27],8.83 mL/min/kg
same,Activity,[28],Non-toxic
same,Ki,[29],> 2000 nM
same,blood plasma ratio,[30],0.79
same,clearance,[31],3.67 mL/min/kg
same,Ki,[32],> 2000 nM
same,IC50,[33],1.2 nM
same,clearance,[34],9.17 mL/min/kg
same,Ki,[35],0.6 nM
same,IC50,[36],> 10000 nM
same,Kp,[37],0.4
same,bioavailability,[38],70%
same,Ki,[39],> 2000 nM
same,MRT,[40],11 h
same,IC50,[41],0.6 nM
same,Ki,[42],1120 nM
same,IC50,[43],0.6 nM
same,IC50,[44],> 5000 nM
same,Ki,[45],> 2000 nM
same,Vd,[46],3.6 L/kg
C[C@H]1c2c([nH]c3ccc(C(F)(F)F)cc23)C[C@H]2CCN(CCCC3(C(=O)O)CCOCC3)C[C@@H]21,IC50,[41],40 nM
same,IC50,[44],300 nM
C[C@H]1c2c([nH]c3ccc(C(F)(F)F)cc23)C[C@H]2CCN(CCCC3CCOCC3)C[C@@H]21,IC50,[44],30 nM
C[C@H]1c2c([nH]c3ccc(C(F)(F)F)cc23)C[C@H]2CCN(CCC3(C(=O)O)CCCCC3)C[C@@H]21.Cl,Activity,[47],33%
